Experimental data as given in ChEMBL document CHEMBL5126632, “Balancing Affinity, Selectivity, and Cytotoxicity of Hydrazone-Based G-Quadruplex Ligands for Activation of Interferon β Genes in Cancer Cells” (J Med Chem, 2022).

Legend:
Quadruplex DNA [1] = experiment: Stabilization of human Tel26 G4 quadruplex DNA assessed as thermal stability by measuring difference in melting temperature t1/2 by circular dichroism spectroscopy; format: nucleic-acid assay
Quadruplex DNA [2] = experiment: Stabilization of c-kit1 G4 quadruplex d(DNA AGGGAGGGCGCTGGGAGGAGGG) DNA (unknown origin) assessed as thermal stability by measuring difference in melting temperature t1/2 by circular dichroism spectroscopy (reference value: 54 +/- 0.5 degC); format: nucleic-acid assay
Quadruplex DNA [3] = experiment: Stabilization of c-kit2 G4 quadruplex d(CGGGCGGGCGCTAGGGAGGGT) DNA (unknown origin) assessed as thermal stability by measuring difference in melting temperature t1/2 by circular dichroism spectroscopy (reference value: 61.5 +/- 0.5 degC); format: nucleic-acid assay
Quadruplex DNA [4] = experiment: Stabilization of c-myc G4 quadruplex d(TTAGGGTTAGGGTTAGGGTTAGGGTT) DNA (unknown origin) assessed as thermal stability by measuring difference in melting temperature t1/2 by circular dichroism spectroscopy (reference value: 72 +/- 0.5 degC); format: nucleic-acid assay
[5] = Stabilization of d(CGC GAA TTC GCG TIT CGC GAA TTC GCG) DNA hairpin (unknown origin) assessed as thermal stability by measuring difference in melting temperature t1/2 by circular dichroism spectroscopy (reference value: 75.4 +/- 0.2 degC)
Outline: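 CD melting of 15 μM annealed hairpin duplex in 5 mM K phosphate pH 7.0 with 20 mM KCl, with or without ligand at 2 molar equiv added to the folded DNA. The signal was followed at 252 nm from 20 to 100 °C at 1 °C/min, with T1/2 taken from a curve fit. ΔT1/2 is relative to DNA alone; duplicate runs, averaged.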

[6] = Cytotoxicity against mouse MNMCA1 cells assessed as cell survival preincubated for 24 hrs with compound further incubated for 48 hrs in drug free medium by MTT assay; format: functional, cell-based
Outline: (§1)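 Exponentially growing cells seeded and treated 24 h after seeding with increasing concentrations for 24 h. Cells then recovered 48 h in drug-free medium. MTT added for 1 h at 37 °C, formazan dissolved in DMSO, absorbance read at 540 nm. IC50 from linear regression. Means ± SEM of two independent experiments in triplicate.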

[7] = Stabilization of F-c-kit1-T (unknown origin) assessed as difference in melting temperature t1/2 in presence of d(CGC GAA TTC GCG TIT CGC GAA TTC GCG) DNA hairpin (unknown origin) measured at 1:15 G4 to hairpin DNA ratio by FRET assay
Outline: (§2)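 FRET melting of 0.2 μM prefolded FAM/TAMRA dual-labelled c-kit1 G4 in 5 mM K phosphate pH 7.0 with 20 mM KCl. Ligand was added at 2 molar equiv, with unlabelled hairpin competitor at 3 or 10 μM final (15 or 50 equiv relative to G4). FAM emission was read at 520 nm (excitation 492 nm) while heating at 0.2 °C/min over 15–90 °C. ΔT1/2 is relative to no ligand; at least duplicate, averaged.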

[8] = Stabilization of F-c-kit1-T (unknown origin) assessed as difference in melting temperature t1/2 in presence of d(CGC GAA TTC GCG TIT CGC GAA TTC GCG) DNA hairpin (unknown origin) measured at 1:50 G4 to hairpin DNA ratio by FRET assay; outline: as §2
Quadruplex DNA [9] = experiment: Stabilization of F-c-kit1-T quadruplex DNA (unknown origin) by measuring difference in melting temperature t1/2 by FRET assay; format: nucleic-acid assay
Outline: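 FRET melting of 0.2 μM prefolded FAM/TAMRA-labelled c-kit1 in 5 mM potassium phosphate pH 7.0 with 20 mM KCl, with ligand at 2 molar equiv. Unlabelled hairpin competitor added at 3 or 10 μM (15 or 50 equiv). FAM emission at 520 nm (excitation 492 nm) followed from 15 to 90 °C at 0.2 °C/min. ΔT1/2 versus no ligand. At least duplicate.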

Quadruplex DNA [10] = experiment: Displacement of thiazole orange from c-kit1 G4 quadruplex d(DNA AGGGAGGGCGCTGGGAGGAGGG) DNA (unknown origin) assessed as relative affinity by fluorescent intercalator displacement assay; format: nucleic-acid assay
Outline: (§3)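 G4 DNA at 0.25 μM with 0.5 μM thiazole orange in 5 mM potassium phosphate pH 7.0 containing 20 mM KCl (LiCl for c-myc), 20 °C. Ligand titrated from 0.5 to 20 molar equiv with 3 min equilibration per addition. Excitation 485 nm, emission 500–650 nm. %displacement = 100 − (F/F0×100); DC50 is the concentration displacing 50% TO. Duplicate titrations.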

Quadruplex DNA [11] = experiment: Displacement of thiazole orange from c-kit2 G4 quadruplex d(CGGGCGGGCGCTAGGGAGGGT) DNA (unknown origin) assessed as relative affinity by fluorescent intercalator displacement assay; format: nucleic-acid assay; outline: as §3
Quadruplex DNA [12] = experiment: Displacement of thiazole orange from c-myc G4 quadruplex d(TTAGGGTTAGGGTTAGGGTTAGGGTT) DNA (unknown origin) assessed as relative affinity by fluorescent intercalator displacement assay; format: nucleic-acid assay; outline: as §3
Quadruplex DNA [13] = experiment: Binding affinity to c-kit1 G4 quadruplex d(DNA AGGGAGGGCGCTGGGAGGAGGG) DNA (unknown origin) assessed as dissociation constant by Microscale thermophoresis analysis; format: nucleic-acid assay
Outline: (§4)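 MST with Cy5.5-labelled G4 oligonucleotide held at 20 nM, folded in 5 mM potassium phosphate pH 7.0 with 20 mM KCl plus 0.1% Tween. Ligand in 1:2 serial dilution mixed 1:1 with DNA, 20% DMSO final. Kd taken from binding curves.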

Quadruplex DNA [14] = experiment: Binding affinity to c-kit2 G4 quadruplex d(CGGGCGGGCGCTAGGGAGGGT) DNA (unknown origin) assessed as dissociation constant by Microscale thermophoresis analysis; format: nucleic-acid assay; outline: as §4
Quadruplex DNA [15] = experiment: Binding affinity toc-myc G4 quadruplex d(TTAGGGTTAGGGTTAGGGTTAGGGTT) DNA (unknown origin) assessed as dissociation constant by Microscale thermophoresis analysis; format: nucleic-acid assay; outline: as §4
U2OS [16] = experiment: Cytotoxicity against human U2OS cells assessed as cell survival preincubated for 24 hrs with compound further incubated for 48 hrs in drug free medium by MTT assay; format: functional, cell-based; outline: as §1
Quadruplex DNA [17] = experiment: Stabilization of G4 quadruplex DNA in human U2OS cells assessed as BG4 foci formation by measuring fold increase in G4 structure at 10 uM by immunofluorescence microscopy; format: cell-based
Outline: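 U2OS cells on coverslips treated for […]. Fixed in methanol/acetic acid 3:1, permeabilized with 0.1% Triton X-100, blocked in 2% milk. Stained with 0.5 μg BG4 for 2 h, then anti-FLAG and Alexa Fluor 488 secondary. Signal quantified as fold over untreated.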

U2OS [18] = experiment: Induction of DNA damage in human U2OS cells assessed as increase in gammaH2AX phosphorylation at S139 incubated for 24 hrs by immunofluorescence microscopy; format: functional, cell-based; details: read-out: IC50 (the source's name)
Outline: (§5)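 U2OS cells treated 24 h. Fixed with 4% formaldehyde, permeabilized with 0.5% Triton X-100, blocked with 8% BSA, stained with anti-γH2AX (1:500) and Alexa Fluor 594 secondary, DAPI counterstain. Fluorescence microscopy signal quantified as fold over untreated.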

U2OS [19] = experiment: Induction of DNA damage in human U2OS cells assessed as fold increase in gammaH2AX phosphorylation at […] by measuring fold change at 10 uM incubated for 24 hrs by immunofluorescence microscopy; format: functional; outline: as §5
[20] = Genotoxicity in mouse MNMCA1 cells assessed as induction of micronuclei formation measured after 24 hrs by DAPI staining based analysis; format: toxicity, cell-based; details: mnmca1, 24 h
[21] = Genotoxicity in mouse MNMCA1 cells assessed as induction of micronuclei formation at 1 uM incubated for 24 hrs by measuring fold change by DAPI staining based analysis; format: toxicity, cell-based; details: mnmca1, 24 h

SMILES	ΔTm (Quadruplex DNA [1])	ΔTm (Quadruplex DNA [2])	ΔTm (Quadruplex DNA [3])	ΔTm (Quadruplex DNA [4])	ΔTm [5]	IC50 [6]	IC50 (U2OS [16])	EC50 (U2OS [18])	fold change (FC) (U2OS [19])	also measured
Cc1ccc(-c2nc3n(ccc4nc(-c5ccccc5)c(/C=N/NC(=N)N)n43)c2/C=N/NC(=N)N)cc1	6.3 °C	25.2 °C	> 30 °C	16.9 °C	3.2 °C	–	–	–	–	–
Clc1ccc(-c2nc3ccn4c(/C=N/NC5=NCCN5)c(-c5ccccc5)nc4n3c2/C=N/NC2=NCCN2)cc1	6.3 °C	15.5 °C	22 °C	7.4 °C	1.2 °C	23.5 µM	20.2 µM	20 µM	1.37	ΔTm [7]: 21.4 °C; ΔTm [8]: 19.6 °C; ΔTm (Quadruplex DNA [9]): 24.6 °C; IC50 (Quadruplex DNA [10]): 2.7 µM; IC50 (Quadruplex DNA [11]): 1.7 µM; IC50 (Quadruplex DNA [12]): 1.8 µM; Kd (Quadruplex DNA [13]): 0.38 µM; Kd (Quadruplex DNA [14]): 0.49 µM; Kd (Quadruplex DNA [15]): 3 µM; fold change (FC) (Quadruplex DNA [17]): 0.77; fold change (FC) [20]: 0.4
Clc1ccc(-c2nc3n(ccc4nc(-c5ccc(Cl)cc5)c(/C=N/NC5=NCCN5)n43)c2/C=N/NC2=NCCN2)cc1	3.3 °C	9.6 °C	13.7 °C	5.5 °C	3.5 °C	–	–	–	–	–
N=C(N)N/N=C/c1c(-c2ccsc2)nc2ccn3c(C=O)c(-c4ccsc4)nc3n12	4.8 °C	16.1 °C	25.2 °C	9.1 °C	2.7 °C	–	–	–	–	–
N=C(N)N/N=C/c1c(-c2ccccc2)nc2ccn3c(C=O)c(-c4ccccc4)nc3n12	4.3 °C	11.2 °C	24.2 °C	5.8 °C	1.7 °C	1.9 µM	2.6 µM	2.4 µM	2.32	ΔTm [7]: 21.6 °C; ΔTm [8]: 22.2 °C; ΔTm (Quadruplex DNA [9]): 22 °C; Kd (Quadruplex DNA [13]): 0.3 µM; Kd (Quadruplex DNA [14]): 0.37 µM; Kd (Quadruplex DNA [15]): 7 µM; fold change (FC) [21]: 2.5
O=Cc1c(-c2ccccc2)nc2n1ccc1nc(-c3ccccc3)c(/C=N/NC3=NCCN3)n12	–	–	–	–	–	2.3 µM	4 µM	4 µM	1.55	fold change (FC) [21]: 2.5
N=C(N)N/N=C/c1c(-c2ccc(Cl)cc2)nc2n1ccc1nc(-c3ccc(Cl)cc3)c(/C=N/NC(=N)N)n12	4.1 °C	11.1 °C	> 30 °C	11.4 °C	2.9 °C	–	–	–	–	–
NCCOc1cc(C(=O)Nc2cc(OCCN)c3ccccc3n2)nc(C(=O)Nc2cc(OCCN)c3ccccc3n2)c1 [PYRIDOSTATIN]	–	–	–	–	–	27 µM	–	–	–	–
Cc1ccc(-c2nc3n(ccc4nc(-c5ccc(C)cc5)c(/C=N/NC(=N)N)n43)c2/C=N/NC(=N)N)cc1	5.5 °C	18.5 °C	> 30 °C	15.6 °C	4.1 °C	–	–	–	–	–
Cc1ccc(-c2nc3n(ccc4nc(-c5ccc(C)cc5)c(/C=N/NC5=NCCN5)n43)c2C=O)cc1	1.3 °C	3.8 °C	6.8 °C	1.5 °C	0 °C	–	–	–	–	–
